According to ChEMBL document CHEMBL1137074, “Novel N-arylpyrazolo[3,2-c]-based ligands for the glucocorticoid receptor: receptor binding and in vivo activity” (J Med Chem, 2004):

Tests used:
Glucocorticoid receptor [1] = target: T1, Glucocorticoid receptor (Homo sapiens, UniProt P04150); experiment: Glucocorticoid induced transactivation of human tyrosine amino transferase in HepG2 cells; assay type: functional, cell-based
T1 sequence (P04150 whole entry): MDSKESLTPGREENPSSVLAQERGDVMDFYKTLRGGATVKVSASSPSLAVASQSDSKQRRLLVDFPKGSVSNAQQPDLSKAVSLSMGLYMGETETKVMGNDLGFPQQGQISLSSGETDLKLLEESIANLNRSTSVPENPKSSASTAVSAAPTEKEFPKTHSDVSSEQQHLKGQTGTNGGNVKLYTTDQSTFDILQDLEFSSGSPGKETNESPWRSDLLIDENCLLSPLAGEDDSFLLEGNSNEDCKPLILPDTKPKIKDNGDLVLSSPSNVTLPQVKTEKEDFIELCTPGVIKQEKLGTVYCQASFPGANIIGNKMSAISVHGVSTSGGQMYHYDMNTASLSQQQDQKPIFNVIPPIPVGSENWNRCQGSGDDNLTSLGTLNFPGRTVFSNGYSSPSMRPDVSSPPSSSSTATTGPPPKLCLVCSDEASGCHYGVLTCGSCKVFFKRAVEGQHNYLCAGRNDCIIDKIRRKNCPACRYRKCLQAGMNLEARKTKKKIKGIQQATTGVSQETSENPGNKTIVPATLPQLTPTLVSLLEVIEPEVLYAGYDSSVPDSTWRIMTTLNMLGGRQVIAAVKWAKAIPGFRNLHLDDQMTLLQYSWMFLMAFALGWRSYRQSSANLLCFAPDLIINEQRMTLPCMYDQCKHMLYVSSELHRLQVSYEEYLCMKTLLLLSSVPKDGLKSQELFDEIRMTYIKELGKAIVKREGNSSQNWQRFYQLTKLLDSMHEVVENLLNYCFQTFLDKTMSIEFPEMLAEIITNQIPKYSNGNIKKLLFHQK

Glucocorticoid receptor [2] = target: T1, Glucocorticoid receptor; experiment: Binding affinity for human glucocorticoid receptor
[3] = target: Mineralocorticoid receptor (Rattus norvegicus) (UniProt P22199); experiment: Binding affinity for rat mineralocorticoid receptor
Estrogen receptor = target: T2, Estrogen receptor (Homo sapiens, UniProt P03372); experiment: Binding affinity for human Estrogen receptor alpha
T2 sequence (P03372 whole entry): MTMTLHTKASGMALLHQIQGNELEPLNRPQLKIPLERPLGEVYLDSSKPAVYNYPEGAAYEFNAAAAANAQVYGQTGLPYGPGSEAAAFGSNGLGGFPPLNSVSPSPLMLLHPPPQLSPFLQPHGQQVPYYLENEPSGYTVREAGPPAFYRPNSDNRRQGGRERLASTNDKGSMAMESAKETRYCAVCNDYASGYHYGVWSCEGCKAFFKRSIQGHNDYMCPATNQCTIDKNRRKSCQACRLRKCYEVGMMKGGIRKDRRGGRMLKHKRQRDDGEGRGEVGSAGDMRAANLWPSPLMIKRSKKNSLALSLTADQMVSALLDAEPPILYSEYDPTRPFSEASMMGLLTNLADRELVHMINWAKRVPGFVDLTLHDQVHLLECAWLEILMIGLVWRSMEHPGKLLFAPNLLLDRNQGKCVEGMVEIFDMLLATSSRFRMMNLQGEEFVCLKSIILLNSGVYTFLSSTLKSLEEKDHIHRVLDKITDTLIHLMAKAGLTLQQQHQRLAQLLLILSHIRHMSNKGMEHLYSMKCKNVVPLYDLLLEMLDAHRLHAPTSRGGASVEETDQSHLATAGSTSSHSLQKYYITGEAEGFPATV

Androgen receptor = target: T3, Androgen receptor (Homo sapiens, UniProt P10275); experiment: Binding affinity for human androgen receptor
T3 sequence (P10275 whole entry): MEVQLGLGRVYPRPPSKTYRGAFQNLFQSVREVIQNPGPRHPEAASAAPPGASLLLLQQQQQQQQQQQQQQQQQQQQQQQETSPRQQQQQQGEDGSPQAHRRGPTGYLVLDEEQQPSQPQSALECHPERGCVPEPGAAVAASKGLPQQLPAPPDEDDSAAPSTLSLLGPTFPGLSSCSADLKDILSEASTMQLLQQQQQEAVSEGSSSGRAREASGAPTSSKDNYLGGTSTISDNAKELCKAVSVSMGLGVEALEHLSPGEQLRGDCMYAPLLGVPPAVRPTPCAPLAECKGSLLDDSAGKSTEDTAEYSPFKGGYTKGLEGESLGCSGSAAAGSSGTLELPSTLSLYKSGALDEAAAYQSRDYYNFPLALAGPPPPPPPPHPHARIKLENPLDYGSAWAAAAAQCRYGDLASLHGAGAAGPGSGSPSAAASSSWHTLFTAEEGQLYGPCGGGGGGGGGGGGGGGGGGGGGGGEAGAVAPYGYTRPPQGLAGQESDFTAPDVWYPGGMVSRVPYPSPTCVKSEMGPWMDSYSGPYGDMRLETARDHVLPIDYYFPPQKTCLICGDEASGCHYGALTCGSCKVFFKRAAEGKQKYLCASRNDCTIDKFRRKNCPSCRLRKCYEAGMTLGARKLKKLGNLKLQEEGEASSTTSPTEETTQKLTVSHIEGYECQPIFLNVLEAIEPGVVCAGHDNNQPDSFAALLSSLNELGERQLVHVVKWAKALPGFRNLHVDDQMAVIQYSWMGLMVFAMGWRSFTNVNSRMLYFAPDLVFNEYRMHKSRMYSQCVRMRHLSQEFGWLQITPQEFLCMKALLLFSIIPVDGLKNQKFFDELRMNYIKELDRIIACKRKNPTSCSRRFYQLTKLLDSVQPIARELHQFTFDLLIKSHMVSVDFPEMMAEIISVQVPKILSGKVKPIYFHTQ

Glucocorticoid receptor [4] = target: T1, Glucocorticoid receptor; experiment: Compound was tested for inhibitory activity towards human glucocorticoid receptor
Glucocorticoid receptor [5] = target: T1, Glucocorticoid receptor; experiment: Ability to induce human IL-6 assay in A549 lung carcinoma cell line.; assay type: functional, cell-based
Progesterone receptor = target: T4, Progesterone receptor (Homo sapiens, UniProt P06401); experiment: Binding affinity towards human progesterone receptor
T4 sequence (P06401 whole entry): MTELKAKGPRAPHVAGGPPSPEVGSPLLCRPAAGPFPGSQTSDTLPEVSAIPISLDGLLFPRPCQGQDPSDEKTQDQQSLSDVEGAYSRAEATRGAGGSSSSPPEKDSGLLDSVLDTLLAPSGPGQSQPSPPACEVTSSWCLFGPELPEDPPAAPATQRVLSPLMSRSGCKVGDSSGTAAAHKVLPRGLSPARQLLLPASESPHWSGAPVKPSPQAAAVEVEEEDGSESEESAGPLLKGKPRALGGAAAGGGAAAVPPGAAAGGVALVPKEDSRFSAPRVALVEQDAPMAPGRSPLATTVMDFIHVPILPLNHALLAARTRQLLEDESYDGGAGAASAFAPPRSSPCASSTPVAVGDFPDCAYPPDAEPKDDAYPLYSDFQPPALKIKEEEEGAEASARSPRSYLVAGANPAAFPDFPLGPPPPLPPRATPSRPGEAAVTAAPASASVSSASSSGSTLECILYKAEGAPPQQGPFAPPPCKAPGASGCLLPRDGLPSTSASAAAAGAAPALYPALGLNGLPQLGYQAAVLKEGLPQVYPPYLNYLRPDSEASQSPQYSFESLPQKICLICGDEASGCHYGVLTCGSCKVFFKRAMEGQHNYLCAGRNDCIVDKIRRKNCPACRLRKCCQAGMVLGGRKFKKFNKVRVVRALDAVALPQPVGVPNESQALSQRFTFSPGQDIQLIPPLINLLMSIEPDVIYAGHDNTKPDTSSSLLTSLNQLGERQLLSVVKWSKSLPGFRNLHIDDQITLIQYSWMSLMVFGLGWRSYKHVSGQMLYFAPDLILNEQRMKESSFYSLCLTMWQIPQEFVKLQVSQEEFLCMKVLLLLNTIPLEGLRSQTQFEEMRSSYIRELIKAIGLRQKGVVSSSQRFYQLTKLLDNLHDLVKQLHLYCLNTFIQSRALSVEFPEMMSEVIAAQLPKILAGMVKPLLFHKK
In short: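 Receptor homogenates from frozen cell pellets in ice-cold KPO4 buffer (10 mM KPO4, 20 mM molybdate, 1 mM EDTA, 5 mM DTT, protease inhibitors), spun 35 000g 1 h at 4 °C. MR: recombinant baculovirus-expressed rat receptor, 2 nM [3H]aldosterone; PR: T-47D cell protein, 5 nM [3H]progesterone.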

Mus musculus = experiment: Ability to induce mouse macrophage IL-6 assay in peritoneal exudate cells harvested by […] from C57BI/6 mice.; assay type: functional, cell-based
In short: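 Thioglycolate-elicited peritoneal exudate cells from C57Bl/6 mice, harvested day 3 in PBS/heparin, washed and resuspended at 5.6×10^5 cells/mL in RPMI 1640 with 10% heat-inactivated FCS. Compound (typically 3 μM final) preincubated 1 h at 37 °C, 5% CO2, then LPS or TNF added, 24 h. Supernatant IL-6 read; duplicate wells, three experiments.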

Glucocorticoid receptor [6] = target: T1, Glucocorticoid receptor; experiment: Ability to induce human glutamine synthetase in skeletal muscle cells; assay type: cell-based

Sequence of Mineralocorticoid receptor (Rattus norvegicus) (P22199 whole entry, looked up): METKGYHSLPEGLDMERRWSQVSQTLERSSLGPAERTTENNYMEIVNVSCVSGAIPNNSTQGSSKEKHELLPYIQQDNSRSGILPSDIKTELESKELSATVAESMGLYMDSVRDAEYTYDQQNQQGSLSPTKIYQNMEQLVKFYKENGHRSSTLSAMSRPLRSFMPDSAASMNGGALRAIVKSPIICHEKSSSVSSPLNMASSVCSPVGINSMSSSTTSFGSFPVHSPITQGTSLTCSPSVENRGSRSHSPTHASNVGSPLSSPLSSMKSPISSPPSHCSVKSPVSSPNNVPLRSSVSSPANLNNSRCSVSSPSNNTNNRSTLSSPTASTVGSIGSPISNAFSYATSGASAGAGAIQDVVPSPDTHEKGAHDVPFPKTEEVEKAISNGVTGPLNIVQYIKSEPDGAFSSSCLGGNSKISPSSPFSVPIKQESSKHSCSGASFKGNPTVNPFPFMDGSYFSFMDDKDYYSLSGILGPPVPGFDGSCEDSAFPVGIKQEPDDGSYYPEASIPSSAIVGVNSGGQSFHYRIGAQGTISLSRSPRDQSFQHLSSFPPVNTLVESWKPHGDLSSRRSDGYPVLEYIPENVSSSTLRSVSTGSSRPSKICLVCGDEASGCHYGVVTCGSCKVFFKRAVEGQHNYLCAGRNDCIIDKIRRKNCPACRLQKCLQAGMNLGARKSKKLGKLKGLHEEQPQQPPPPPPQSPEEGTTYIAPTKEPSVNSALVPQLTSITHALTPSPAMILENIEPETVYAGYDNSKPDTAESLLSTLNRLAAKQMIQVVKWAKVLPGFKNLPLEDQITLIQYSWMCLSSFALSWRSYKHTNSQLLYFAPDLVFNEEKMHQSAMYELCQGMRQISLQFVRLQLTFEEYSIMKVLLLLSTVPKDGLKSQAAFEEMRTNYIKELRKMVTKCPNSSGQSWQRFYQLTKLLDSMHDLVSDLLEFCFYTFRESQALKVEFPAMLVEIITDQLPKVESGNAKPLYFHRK

COc1cc([C@H](O)[C@H]2CCCC3=Cc4c(cnn4-c4ccc(F)cc4)C[C@@]32C)cc(F)c1F
EC50 (Glucocorticoid receptor [1]): 521 nM
IC50 (Glucocorticoid receptor [2]): 1.9 nM
IC50 [3]: > 5000 nM
IC50 (Estrogen receptor): > 1000 nM
IC50 (Androgen receptor): > 5000 nM
IC50 (Glucocorticoid receptor [4]): 1.9 nM
EC50 (Glucocorticoid receptor [5]): 14.4 nM
IC50 (Progesterone receptor): > 1000 nM
EC50 (Mus musculus): 15.2 nM

C[C@]12Cc3cnn(-c4ccc(F)cc4)c3C=C1CCC[C@@H]2[C@](C)(O)c1ccc(F)cc1
EC50 (Glucocorticoid receptor [1]): 57.2 nM
IC50 (Glucocorticoid receptor [2]): 2.5 nM
IC50 [3]: > 5000 nM
IC50 (Estrogen receptor): > 1000 nM
IC50 (Androgen receptor): > 5000 nM
EC50 (Glucocorticoid receptor [6]): 130 nM
IC50 (Glucocorticoid receptor [4]): 2.5 nM
EC50 (Glucocorticoid receptor [5]): 2.2 nM
IC50 (Progesterone receptor): > 1000 nM
EC50 (Mus musculus): 1.4 nM
